Reference: ChEMBL document CHEMBL1122026, “Antiestrogenic properties of substituted benz[a]anthracene-3,9-diols” (1982)

What was measured:
Rattus norvegicus [1] = organism: Rattus norvegicus; test: Affinity constant was measured by inhibition of estrus in ovariectomized rats treated with 17-beta-estradiol at a dose of 5 mg; format: functional, organism-based
Rattus norvegicus [2] = organism: Rattus norvegicus; test: Antiestrogenic potency was measured by inhibition of estrus in ovariectomized rats treated with 17-beta-estradiol at a dose of 5 mg; format: functional
How it was run: (§1)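 Ovariectomized rats were given 17β-estradiol together with the test compound. Vaginal smears were taken 32 h later; rats with cornified epithelial cells in the smear were scored as in estrus. The 32 h time point was chosen from smears taken at 0, 8, 24, 32, 48, 56 and 72 h. Read-out: percentage of rats in estrus, and its inhibition.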

Rattus norvegicus [3] = organism: Rattus norvegicus; test: Affinity constant was measured by inhibition of estrus in ovariectomized rats treated with 17-beta-estradiol; format: functional, organism-based
Rattus norvegicus [4] = organism: Rattus norvegicus; test: Antiestrogenic potency was measured by inhibition of estrus in ovariectomized rats treated with 17-beta-estradiol at a dose of 0.5 mg; format: functional; how it was run: as §1

| Compound | Ka (Rattus norvegicus [1]) [M⁻¹] | Inhibition (Rattus norvegicus [2]) [%] | Ka (Rattus norvegicus [3]) [M⁻¹] | Inhibition (Rattus norvegicus [4]) [%] |
| --- | --- | --- | --- | --- |
| Oc1ccc2cc3c(ccc4cc(O)ccc43)cc2c1 | 3e+07 | 12 |  |  |
| C[C@]12CC[C@@H]3c4ccc(O)cc4CC[C@H]3[C@@H]1C[C@@H](O)[C@@H]2O |  |  | 7e+09 |  |
| Cc1c2cc(O)ccc2cc2c1ccc1cc(O)ccc12 | 1.8e+09 | 22 |  |  |
| CC(=O)Oc1ccc2c(ccc3c(C)c4cc(OC(C)=O)ccc4c(C)c32)c1 |  | 67 |  |  |
| Cc1c2ccc(O)cc2cc2ccc3cc(O)ccc3c12 | 4.3e+07 | 44 |  |  |
| COc1ccc2c(c1)CCC(c1ccccc1)=C2c1ccc(OCCN2CCCC2)cc1 [NAFOXIDINE] |  |  |  | 44 |
| Cc1c2cc(O)ccc2c(C)c2c1ccc1cc(O)ccc12 | 1.7e+08 | 74 |  | 44 |
